Measurements taken from ChEMBL document CHEMBL2169835, “Flavonoid dimers as novel, potent antileishmanial agents” (J Med Chem, 2012).
Activity calls are given as the source filed them. No cut-off for these calls is given here.

What was measured:
Leishmania donovani [1] = assay: Antimicrobial activity against wild-type Leishmania donovani AG83 promastigote assessed as inhibition of parasite growth after 72 hrs by MTS assay; type: functional, organism-based; conditions: AG83, 72 h
Outline: (§1)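 Promastigotes were grown in Schneider's medium pH 6.9 with 10% heat-inactivated FBS at 27 °C, seeded at 1 × 10^5 per well, and exposed to serial concentrations for 72 h at 27 °C. Compounds were in DMSO (≤1% final) or water. MTS:PMS (20:1) was added for 4 h, then OD490 was read.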

RAW264.7 = assay: Cytotoxicity against mouse RAW264.7 cells after 72 hrs by MTS assay; type: cell-based; conditions: RAW264.7, 72 h
Outline: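 RAW 264.7 murine macrophage line was plated at 1 × 10^4 cells per well in supplemented DMEM. Cells received a graded compound series for 72 h at 37 °C, 5% CO2, with a maximum of 1% DMSO. Viability was measured by MTS with PMS coupling at OD 490 nm, as percent of untreated control. The IC50 was the concentration reducing OD by half, given as mean ± SEM, N = 1–4.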

[2] = Therapeutic index, ratio of IC50 for mouse Peritoneal macrophages to IC50 for pentamidine-resistant Leishmania donovani AG83PentR50 promastigote; conditions: read-out: Ratio IC50
Outline: (§2)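 Index is PEM cytotoxicity IC50 over promastigote IC50. For PEM, cells were seeded at 2 × 10^4 per well in supplemented DMEM, given graded doses for 72 h at 37 °C, 5% CO2, and read by MTS survival.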

Leishmania donovani [3] = assay: Antimicrobial activity against SSG-resistant Leishmania donovani 39 amastigote infected in mouse peritoneal macrophages assessed as inhibition of parasite growth after 72 hrs by Giemsa staining method; type: functional, organism-based; conditions: Leishmania donovani, 39, 72 h
Outline: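 Mouse peritoneal elicited macrophages were seeded on coverslips at 1 × 10^5 cells per well in DMEM with 10% heat-inactivated FBS and left to attach overnight. They were infected overnight with late-log Ld39 promastigotes (parasite:macrophage 20:1) at 37 °C, 5% CO2, then washed. Compounds were applied for 72 h at 37 °C. Giemsa-stained amastigotes per 100 macrophages gave IC50; N = 1−3.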

[4] = Therapeutic index, ratio of IC50 for mouse PEM cells to IC50 for wild-type Leishmania donovani AG83 promastigote; type: cell-based; conditions: read-out: Ratio IC50; outline: as §2
Leishmania donovani [5] = assay: Ratio of isoginkgetin IC50 to compound IC50 for axenically grown Leishmania donovani amastigotes; type: functional
Leishmania donovani [6] = assay: Antimicrobial activity against SSG-resistant Leishmania donovani 39 promastigote assessed as inhibition of parasite growth after 72 hrs by MTS assay; type: functional, organism-based; conditions: Leishmania donovani, 39, 72 h
Outline: as §1, with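 “read. Survival was % of untreated control; IC50 = concentration halving OD; N = 1−4.” for “read.”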

[7] = Cytotoxicity against mouse Peritoneal macrophages cells after 72 hrs by MTS assay; type: cell-based; conditions: Peritoneal macrophage cell
Outline: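 Primary mouse peritoneal elicited macrophages were seeded at 2 × 10^4 cells per well in DMEM with 10% heat-inactivated FBS. They were exposed to graded doses for 72 h at 37 °C in 5% CO2. Survival was read by MTS/PMS tetrazolium reduction (OD 490 nm) relative to untreated control. The IC50 was the concentration halving OD. Results are mean ± SEM of 1–4 independent experiments.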

Leishmania donovani [8] = assay: Antimicrobial activity against SSG-resistant Leishmania donovani 39 amastigote infected in mouse peritoneal macrophages assessed as inhibition of parasite growth at 5 uM after 3 days by Giemsa staining method; type: functional, organism-based
Outline: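 Coverslip-grown peritoneal macrophages were infected 24 h at 37 °C with late-log Ld39 promastigotes (20:1), washed, then exposed to 5 μM compound for 3 days at 37 °C, with a DMSO solvent control. Giemsa staining was scored as percentage of macrophages infected and amastigotes per 100 macrophages.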

Leishmania donovani [9] = assay: Antimicrobial activity against pentamidine-resistant Leishmania donovani AG83PentR50 promastigote assessed as inhibition of parasite growth after 72 hrs by MTS assay; type: functional, organism-based; conditions: AG83PentR50, 72 h
Outline: as §1, with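 “read. Survival was % of untreated control; IC50 = concentration halving OD; N = 1−4.” for “read.”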

[10] = Therapeutic index, ratio of IC50 for mouse Peritoneal macrophages to IC50 for SSG-resistant Leishmania donovani 39 amastigote infected in mouse peritoneal macrophages; conditions: read-out: Ratio IC50
[11] = Therapeutic index, ratio of IC50 for mouse Peritoneal macrophages to IC50 for SSG-resistant Leishmania donovani 39 promastigote; conditions: read-out: Ratio IC50; outline: as §2
Leishmania donovani [12] = assay: Selectivity ratio of IC50 for compound-resistant Leishmania donovani AG83PentR50 promastigote to IC50 for wild-type Leishmania donovani AG83 promastigote; type: functional

Compound | IC50 (Leishmania donovani [1]) [µM] | IC50 (RAW264.7) [µM] | selectivity ratio [2] | IC50 (Leishmania donovani [3]) [µM] | selectivity ratio [4] | Ratio IC50 (Leishmania donovani [5]) | IC50 (Leishmania donovani [6]) [µM] | IC50 [7] [µM] | inhibition (Leishmania donovani [8]) | IC50 (Leishmania donovani [9]) [µM] | selectivity ratio [10] | selectivity ratio [11] | Ratio IC50 (Leishmania donovani [12])
O=c1cc(-c2ccc(OCCOCCN(CCOCCOc3ccc(-c4cc(=O)c5ccccc5o4)cc3)Cc3ccncc3)cc2)oc2ccccc12 | 0.2 | > 100 | > 677 | 0.63 | > 440 | 3 | 0.21 | > 88 | Active | 0.13 | > 140 | > 419 | 
N=C(N)c1ccc(OCCCCCOc2ccc(C(=N)N)cc2)cc1 [PENTAMIDINE] | 13.9 | 30 | 0.6 | > 30 | 2.2 |  | 5.3 | 30.4 |  | 54.8 | < 1 | 5.7 | 3.9
